# Only some compounds are listed: those with a hit (about 3.5% of all), similar ones and a draw of the others.
# MrgX1 antag: blocks BAM8-22 activation of human MrgX1 receptor | Q96LB2 | MRGX1-HEK293 calcium flux, Fluo-4, BAM8-22 antagonism; active compounds read low | B-score at 10 µM | 1.3% of 310,000 active | AID 588676;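 active = calcium-response B-score plate-corrected more than 3 library SD below zero, starting fluorescence within 5 deviations, no agonist response on first addition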;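 note: peak minus trough fluorescence over baseline after final BAM8-22 challenge near maximal dose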
# Target sequence (Q96LB2 whole entry, looked up): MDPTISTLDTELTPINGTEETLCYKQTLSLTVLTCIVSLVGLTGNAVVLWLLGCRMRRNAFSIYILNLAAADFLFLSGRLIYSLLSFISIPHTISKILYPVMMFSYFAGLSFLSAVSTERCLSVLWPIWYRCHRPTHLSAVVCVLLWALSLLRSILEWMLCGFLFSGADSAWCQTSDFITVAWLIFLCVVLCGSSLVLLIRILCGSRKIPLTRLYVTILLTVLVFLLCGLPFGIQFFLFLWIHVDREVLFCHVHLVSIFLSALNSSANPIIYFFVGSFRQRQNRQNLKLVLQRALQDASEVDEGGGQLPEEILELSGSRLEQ
# RGS4 inh: inhibitors of human RGS4; HEK293 M3R/RGS4 inducible, Fluo-4 calcium flux; active compounds read high; triggered by carbachol at its EC20; B-score at 10 µM; 0.45% of 310,000 active; AID 463165;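 active = B-score, a plate-corrected calcium signal, over three deviations above library mean, with baseline fluorescence within five deviations of library mean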;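 note: RGS4 expression induced by doxycycline in cells with stable M3 receptor; B-score is computed from the integrated fluorescence ratio over baseline after carbachol; higher B-score means a larger calcium signal and so more RGS4 inhibition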
# Target sequence (P49798 whole entry, looked up): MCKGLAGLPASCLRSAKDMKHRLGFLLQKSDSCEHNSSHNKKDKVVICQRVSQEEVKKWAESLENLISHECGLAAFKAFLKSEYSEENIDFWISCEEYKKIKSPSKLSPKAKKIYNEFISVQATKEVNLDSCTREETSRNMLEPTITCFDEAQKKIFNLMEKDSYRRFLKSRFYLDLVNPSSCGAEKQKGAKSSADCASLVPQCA
# MrgX1 allo act: allosterically activates human MrgX1 receptor signaling. MrgX1-HEK293, Fluo-4 calcium flux, FDSS; active compounds read high. B-score at 10 µM. 0.63% of 310,000 active. AID 588675;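 active = plate-corrected calcium response at least 3 library SD above typical, normal starting fluorescence, not activating the receptor alone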;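 note: compound read alongside a low EC10 to EC30 dose of BAM8-22 agonist; peak minus trough fluorescence over baseline measured at the second addition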
# RGS4 act: potentiators or activators of RGS4. HEK293 M3R/inducible RGS4, carbachol calcium flux Fluo4; active compounds read low. 0.92% of 310,000 active. B-score at 10 µM;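 active = B-score of the integrated calcium signal more than 4 SD below the library mean, with starting fluorescence not abnormally high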;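 note: negative B-score means reduced calcium response which marks RGS4 activation or potentiation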
#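 Test system: HEK293 cells with stable M3R and inducible RGS4; also added: carbachol at ECmax as muscarinic agonist stimulus; schedule: dye loading 30 min 37 °C, buffer rest 30 min RT; technique: kinetic calcium fluorescence imaging with Fluo4-AM dye, 2 µM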
# MrgX1 agonist: human MrgX1 receptor agonism, primary screen | Q96LB2 | MrgX1-HEK293 cells, Fluo-4 calcium fluorescence, agonist mode; active compounds read high | B-score at 10 µM | 0.44% of 310,000 active;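 active = calcium response B-score plate-corrected fluorescence ratio at least 3 library SD, with starting fluorescence B-score inside 5 SD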
#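 Assay system: MrgX1-expressing HEK293 cells / Amount: fifteen thousand cells per well / Doses: test compound in the initial addition of three / Timing: cells plated overnight, dye loaded 0.5 h 37 °C, 0.5 h room temperature / Technique: kinetic calcium dye fluorescence, Fluo-4 NW / Control set: positive and negative controls per plate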
# MrgX1 ag confirm: human MrgX1 agonism, re-confirmation screen | shares compounds with MrgX1 agonist | MrgX1-HEK293, Fluo-4 calcium fluorescence, FDSS | activation, % at 10 µM | 78% of 600 active | AID 602412;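 active = calcium signal rise, corrected for plate position, at least 3 library SD high, with starting brightness within 5 such deviations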
# HEK293 Ca flux: counter-screen for MrgX1 antagonists: effect in parental HEK293 cells | Fluo-4 calcium fluorescence, FDSS | fluorescence ratio F(max-min)/F0 at 10 µM | AID 624111 | 2% of 4,000 active | shares compounds with MrgX1 antag;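 active = duplicate-averaged calcium fluorescence ratio at least three times the standard deviation of buffer wells, a nonspecific response in parental cells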
# HEK293 Ca counter: activity in parental HEK293 cells without MrgX1; shares compounds with MrgX1 antag; parental HEK293 calcium flux, Fluo-4 fluorescence ratio; active compounds read high; fluorescence ratio F(max-min)/F0 at 10 µM; 0.4% of 4,000 active;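 active = calcium fluorescence ratio, averaged over duplicates, at least 3 SD of the buffer-well ratio, meaning a nonspecific response in receptor-free cells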;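 note: untransfected parental HEK293 lacking MrgX1 used as counterscreen for MrgX1 allosteric activators; fluorescence change taken during the second addition on a kinetic imager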
# HEK293 Ca cntr2: MrgX1 activator counter-screen hit in parental HEK293 cells. 8.7% of 4,000 active. Fluo-4 calcium fluorescence (FDSS); active compounds read high. shares compounds with MrgX1 antag. AID 624115. fluorescence ratio F(max-min)/F0 at 10 µM;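 active = calcium fluorescence ratio at least three times the spread of buffer wells, meaning a non-specific response in parental cells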
# Hits are given with their value; . = inactive; / = no result shown.
SMILES,MrgX1 antag,RGS4 inh,MrgX1 allo act,RGS4 act,MrgX1 agonist,MrgX1 ag confirm,HEK293 Ca flux,HEK293 Ca counter,HEK293 Ca cntr2
O=C(CCl)Nc1cccc(S(=O)(=O)N2CCCCCC2)c1,.,.,.,.,42.5,164.6%,.,.,.
COc1cc(/C=C2/C(=N)N3C=CSC3=NC2=O)ccc1OCCCOc1ccccc1C,.,.,.,.,.,/,/,/,/
Cn1c(N)nc2nc(CCc3ccccc3)c(=O)[nH]c2c1=O,.,.,.,.,.,/,/,/,/
O=C(CNCC1(N2CCOCC2)CCCCC1)Nc1ccc(Cl)cc1,.,.,.,.,74,.,.,.,.
O=C(CCN1C(=O)c2cccc3cccc(c23)C1=O)Nc1ccon1,.,.,.,.,.,/,/,/,/
COc1ccc(NC(=O)C2CCCN2C(=O)Oc2ccccc2)cc1 (stereo unspecified),.,.,.,.,.,/,/,/,/
Cc1cccc(OCC(=O)N/N=C/c2sc(=O)n(Cc3cccc(C(=O)O)c3)c2Cl)c1,.,.,.,.,.,/,/,/,/
O=C1CCC(C(=O)OCc2nnc(-c3ccccc3)o2)=NN1,.,.,.,.,.,/,/,/,/
CCC1(C)NC(=O)N(CC(=O)Nc2sc3c(c2C(=O)OC)CCCCC3)C1=O (stereo unspecified),.,.,.,.,27.6,436.7%,.,.,128
CN(C)c1ccc(/C=C/c2nc3ccccc3c(=O)[nH]2)cc1,.,.,.,-7,27,.,.,.,55
N=C1/C(=C\c2ccc(SCc3ccco3)o2)C(=O)N=C2SC=NN12,.,.,.,.,90.4,267.5%,.,.,47
COc1ccccc1C(=O)NNC(=S)NC(=O)c1cccs1,.,.,.,.,79.9,475.5%,.,.,111
O=C(O)C1C(C(=O)Nc2ccc(Cl)cc2)C2C=CC1C21CC1 (stereo unspecified),.,.,.,.,32.1,.,.,.,.
C=CC(=O)NC(NC(=O)C=C)c1ccccc1F,.,.,.,.,.,/,/,/,/
CCN(CC)S(=O)(=O)c1ccc(N2CCCC2)c(NC(=O)c2ccc(N3CCCC3=O)cc2)c1,.,.,.,.,.,/,/,/,/
CCOc1cc(N2CCOCC2)c(OCC)cc1NC(=O)c1ccc(OC(C)C)cc1,.,.,.,.,.,/,/,/,/
COC(=O)C1=C(C)OC(N)=C(C#N)C1c1ccccc1F (stereo unspecified),.,.,.,.,27.1,170.4%,.,.,64.3
COc1ccc2c(c1)nc(N)n2Cc1ccccc1,.,.,.,.,49.1,233.0%,.,.,.
Cc1ccc(NS(=O)(=O)c2ccc3c(c2)NC(=O)CCS3)c(C)c1,.,.,.,.,.,/,/,/,/
O=C(O)c1ccc(-c2ccc(/C=c3/sc4nc5ccccc5n4c3=O)o2)cc1Cl,.,.,.,.,80.7,465.1%,0.128,.,104
COCCCn1c(N)c(-c2nc3ccccc3n2C)c2nc3ccccc3nc21,.,.,.,.,60,249%,.,.,87
CC(C)/C=C1\CC/C(=C\c2ccc(N(C)C)cc2)C1=O,.,.,.,.,101,.,0.0145,.,141
COC(=O)Cn1c(=O)c2c(n(Cc3ccccc3)c1=O)N/C(=C/c1ccc(Br)cc1)C2=O,.,.,.,.,45,383%,.,.,72
O=C(N/C(=C/c1ccco1)C(=O)N1CCCCCC1)c1ccccc1,.,.,.,.,.,/,/,/,/
O=c1cc(-c2ccccc2Cl)oc2ccc([N+](=O)[O-])c(O)c12,.,.,.,.,.,/,/,/,/
c1csc(C2C3=C(Nc4ncnn42)c2ccccc2OC3)c1 (stereo unspecified),.,.,.,.,31,122%,.,.,.
CCSc1nnc(-c2cc(Br)ccc2N=Cc2c(C)[nH]n(-c3ccccc3)c2=O)c(=O)[nH]1,.,.,.,.,71.3,108.6%,.,.,61

# Screens: PubChem, Johns Hopkins Ion Channel Center
